ChEMBL document CHEMBL2406959, “Synthesis and evaluation of diaryl sulfides and diaryl selenide compounds for antitubulin and cytotoxic activity” (Bioorg Med Chem Lett, 2013)

Legend:
Bos taurus [1] = organism: Bos taurus; experiment: Displacement of [3H]colchicine from bovine brain tubulin at 5 uM after 10 mins by scintillation counting analysis relative to control
PC-3 = experiment: Cytotoxicity against human PC3 cells after 48 hrs by sulforhodamine B assay; assay type: functional, cell-based; conditions: PC-3, 48 h
MCF7 = experiment: Cytotoxicity against human MCF7 cells after 96 hrs by sulforhodamine B assay; assay type: functional, cell-based; conditions: MCF7, 96 h
Outline: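 Human MCF-7 breast cancer cells incubated with compounds for 96 h at 37 °C.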

[2] = Cytotoxicity against human 786 cells after 48 hrs by sulforhodamine B assay; assay type: functional, cell-based
Outline: (§1)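 Human 786 (kidney), HT-29 (colon) and PC-3 (prostate) cancer cells exposed to compounds for 48 h at 37 °C.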

[3] = Inhibition of bovine brain tubulin polymerization incubated for 15 mins prior to GTP addition measured after 20 mins by spectrophotometry; parameters: species or system Bos taurus
HT-29 = experiment: Cytotoxicity against human HT-29 cells after 48 hrs by sulforhodamine B assay; assay type: functional, cell-based; conditions: HT-29, 48 h; outline: as §1
Bos taurus [4] = organism: Bos taurus; experiment: Displacement of [3H]colchicine from bovine brain tubulin at 1 uM after 10 mins by scintillation counting analysis relative to control
Tubulin = experiment: Inhibition of tubulin (unknown origin) polymerization after 20 mins; assay type: protein-complex assay, Homo sapiens

Row | Structure (SMILES) | inhibition (Bos taurus [1]) | IC50 (PC-3) | IC50 (MCF7) | IC50 [2] | IC50 [3] | IC50 (HT-29) | inhibition (Bos taurus [4]) | IC50 (Tubulin)
1 | COc1ccc(Sc2cc(OC)c(OC)c(OC)c2)cc1[N+](=O)[O-] | 58% | 0.2 µM | 1 µM | 1.71 µM | 2.8 µM | 0.63 µM | – | –
2 | COc1cc(SSc2cc(OC)c(OC)c(OC)c2)cc(OC)c1OC | 9% | 6.75 µM | > 10 µM | 112 µM | 5.4 µM | 76.5 µM | – | –
3 | COc1ccc(Sc2cc(OC)c(OC)c(OC)c2)cc1N | 95% | 0.53 µM | 0.008 µM | 1.24 µM | 0.74 µM | 1.31 µM | 74% | –
4 | COc1ccc([Se]c2cc(OC)c(OC)c(OC)c2)cc1 | 94% | 0.08 µM | 0.01 µM | 0.68 µM | 0.62 µM | 0.28 µM | 74% | –
5 | COc1ccc([Se]c2ccc(OC)cc2)cc1 | – | 8.8 µM | > 10 µM | – | > 20 µM | 210 µM | – | –
6 | COc1cccc2c1C(=O)c1c(O)c3c(c(O)c1C2=O)C[C@@](O)(C(=O)CO)C[C@@H]3O[C@H]1C[C@H](N)[C@H](O)[C@H](C)O1 [DOXORUBICIN] | – | – | – | 0.33 µM | – | 0.44 µM | – | –
7 | COc1ccc(/C=C\c2cc(OC)c(OC)c(OC)c2)cc1[N+](=O)[O-] | – | – | – | – | – | – | – | 1.8 µM
8 | COc1ccc([Se][Se]c2ccc(OC)cc2)cc1 | 34% | 1.99 µM | > 10 µM | 20.7 µM | 1.7 µM | 59.5 µM | – | –
9 | COc1ccc(/C=C\c2cc(OC)c(OC)c(OC)c2)cc1O [COMBRETASTATIN A4] | – | 1 µM | 0.006 µM | 5 µM | – | – | – | –
